T cruzi inh – blocks replication of Trypanosoma cruzi | T. cruzi beta-gal in NIH3T3, luminescence, 90 h | inhibition, % (test concentration not listed) | actives 1.4% (n = 300,000) | AID 1885;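 active means mean inhibition across valid replicates above about 55%, limit read from the data; inconclusive means mean below that limit but half or more replicates reach it; inactive means mean below it, under half of replicates reach it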;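 further: signal also drops with host cell toxicity which is not excluded here; 0% = plate median of DMSO wells and 100% = zero luminescence signal; higher percent means less beta-gal luminescence so fewer parasites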
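System: Mouse NIH/3T3 fibroblasts infected with β-gal-expressing T. cruzi Tulahuen C4 | Quantity: NIH/3T3 cells, 5,000 per well | Reagent: 5000 reporter trypomastigotes per well | Dosing: Compound pinned at 50 nL/well, DMSO | Schedule: 3 h host attachment, then at least 90 h co-culture | Detection: GalScreen luminescence, 60 min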
CSC inhib – blocks cancer stem cells. actives 1.1% (n = 300,000). inhibition, % at 7.5 µM. cancer stem cell-like cells viability, luminescence; in the data active means inhibition above about 75%; inconclusive means no clear call, values can overlap the other calls; tested in HMLE shEcad cells
Beta apoptosis – beta cell apoptosis inhibition. INS-1E cytokine-induced death, ATP luminescence, 48 h; percent of positive-control rescue, neutral wells zero. protection from apoptosis, % (test concentration not listed). actives 0.8% (n = 300,000). AID 435005;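 active means Every replicate reaches about 75%, or at least half do and their mean reaches it too, limit read from the data; inconclusive means At least half of replicates reach the limit but their mean does not; inactive means Under half of replicates reach the limit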;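 further: 0% = cytokine-treated negative control wells and 100% = positive control rescue; higher means more ATP so stronger rescue from cytokine killing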
A1 inh – inhibitors of the anti-apoptotic protein A1, read as caspase activation. MEF A1-2A-BIM cells, Caspase-Glo 3/7 luminescence, 3 h; percent of clofoctol response, vehicle zero. caspase activation, % (test concentration not listed). AID 2462. actives 0.066% (n = 330,000);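 active means over half of replicate activation scores above 10%, or exactly half above 10 with the replicate mean above 10; inconclusive means replicate mean below 10 yet half the replicates above 10; inactive means over half of replicates below 10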
Calb FLC – affects C. albicans growth with fluconazole; C. albicans CaCi-2 + fluconazole, Alamar Blue growth, 48 h; growth inhibition, % (no concentration beside the values); actives 0.57% (n = 300,000); AID 1979;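 active means growth inhibition above about 58% in most replicates, limit read from the data, passing the limit was not always enough; inconclusive means exactly half the replicates above a set limit; inactive means most replicates below a set limit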;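 further: all wells also contain fluconazole at 8 µg/ml as a sub-toxic cotreatment; 0% = median of DMSO wells and 100% = median of geldanamycin control wells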
H9c2 TAG inh – inhibitors of triacylglycerol accumulation; H9c2 cells, Nile Red lipid (TAG) fluorescence; cells loaded with 200 µM oleic acid; inhibition, % at 12.5 µM; actives 0.66% (n = 230,000); AID 651582;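 active means pattern-corrected inhibition of lipid staining of at least 50% with the nuclear-stain viability signal not falling by more than 50%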;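 further: 0% = DMSO wells and 100% = triacsin C control wells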
Active calls of the source: *; ? = inconclusive; . = not tested or not shown. Sampled rows, rich in hits. Any-hit rate of the full collection: about 3.1%.

SMILES	T cruzi inh	CSC inhib	Beta apoptosis	A1 inh	Calb FLC	H9c2 TAG inh
CC(=O)O[C@H]1[C@@H](O)[C@H](O)[C@H](Oc2c(O)c(C)c3c4c2[C@@H](C)CC[C@@H]4[C@@H](C)C[C@H]3C=C(C)C)O[C@H]1C	.	106*	8	2	.	31
COc1cc2c(cc1OC)CN(C(=O)CNS(=O)(=O)c1ccc(C)c(C)c1)CC2	-5	-4	1	0	-11	.
Cc1ccc(C(=O)N2CCCCC2)cc1NC1=C(Cl)C(=O)N(Cc2ccccc2)C1=O	.	.	.	.	.	-39
CCOC(=O)c1c(CC(C)C)csc1NC(=O)c1ccccc1C(=O)O	0	1	-6	?	0	9
Cc1cc(C)c(C)c(S(=O)(=O)N2CCC(C(=O)N3CCN(c4ccc(F)cc4)CC3)CC2)c1C	.	.	.	.	.	-73
O=C1/C(=C\c2cc(Br)cc(Br)c2O)SC(=S)N1Cc1ccccc1	8	78*	0	-1	1	.
CCCc1ccc(C(=O)NNc2cccc(C)c2)cc1	.	77*	7	0	97*	-1
Cc1ccc(S(=O)(=O)n2cc(-c3ccccc3)c3ccccc32)cc1	.	99*	15	?	.	-24
CC(C)(C)c1ccc(C(=O)NC(=S)Nc2nc3c(s2)CCCC3)cc1	46	80*	13	0	-8	.
COc1ccc(/C=C/C(=O)OCC(=O)c2c(N)n(C)c(=O)n(C)c2=O)c(OC)c1	-10	-11	1	-1	9	23
COc1ccccc1/C=N/NC(=O)c1c(-c2ccccc2)noc1C	-5	21	-13	0	-6	.
O=C(NC(=S)NCc1cccnc1)c1cccc2ccccc12	63*	-9	-2	0	5	-5
Cc1cc(C)n2nc(C(=O)OCC(=O)N(Cc3ccccc3)C(C)C)nc2n1	.	.	.	.	.	14
COc1ccc(OC)c(/C=C2\S/C(=N/NC(=O)c3ccc4ccccc4c3)NC2=O)c1	3	106*	0	0	-4	.
CC(=O)OCCN1C(=O)c2cccc3cc([N+](=O)[O-])cc(c23)C1=O	73*	17	10	-2	9	.
COc1ccccc1/C=C(/CC(=O)NCc1ccc2c(c1)OCO2)c1nc2ccccc2s1	55*	37	8	0	-3	-14
CC1CCCCC12NC(=O)N(CC(=O)Nc1ccc(N3CCCCC3)cc1)C2=O (stereo not given)	.	.	.	.	.	10
CCOC(=O)c1c(C)oc2c1C(=O)c1ccccc1C2=O	-11	85*	84*	0	.	.
CNC(=O)NC(=O)CN1C(=O)NC2(CCOc3ccccc32)C1=O (stereo not given)	-1	-12	-3	0	-1	.
O=c1cc(-c2ccccc2)nc2c(-c3ccccc3)c(C(F)(F)F)[nH]n12	-7	90*	.	0	3	1
c1ccc(CC2CCN(c3ncnc4sccc34)CC2)cc1	13	.	.	.	97*	-9
COc1ccc2cc3cc(C(=O)Nc4ccccc4N4CCN(C)CC4)oc3nc2c1	67*	14	23	-4	-4	53*
Cc1cccc2sc(N(CCCN(C)C)C(=O)c3cc4ccccc4oc3=O)nc12	46	-28	-3	0	-17	.
O=S(=O)(/C(=C/c1ccc(C(F)(F)F)cc1)c1nc2ccccc2[nH]1)c1ccccc1	41	101*	100*	1	-5	.
S=C(Nc1ccc(Cl)cc1)c1nc2ccccc2[nH]1	47	46	43	-6	96*	.
SMILES	T cruzi inh	CSC inhib	Beta apoptosis	A1 inh	Calb FLC	H9c2 TAG inh
O=C(CCC1CCCN(C(=O)c2ccncc2)C1)NCc1ccc(F)c(F)c1 (stereo not given)	-3	36	-1	0	-6	2
CCCCNC(=O)c1cn(C)c2ccc(S(=O)(=O)N3CCCC3)cc2c1=O	-21	-4	-3	-1	85*	.
CCOC(=O)N1CCN(C(=O)C(=O)Nc2ccc3nc4n(c(=O)c3c2)CCCCC4)CC1	4	-4	.	0	2	6
O=P1(O)Cc2ccccc2-c2ccccc21	.	.	.	.	.	-8
COc1ccccc1C1c2ccc3ccccc3c2Oc2ncn(CCN(C)C)c(=N)c21 (stereo not given)	18	85*	45	-1	23	.
COCc1cc(CN(C)C(=O)c2oc3c(F)cccc3c2C)[nH]n1	-7	-1	-12	-1	-6	.
CCN(CC1CCCO1)C(=O)c1cc(COc2ccc(F)cc2F)on1 (stereo not given)	-10	-5	-6	0	0	-2
Cc1ccc(S(=O)(=O)Oc2ccccc2[N+](=O)[O-])cc1	.	.	.	.	.	-11
Cc1noc(/C=C/c2ccccn2)c1[N+](=O)[O-]	41	19	2	1	85*	.
Cc1nn(CC(=O)OCC(=O)Nc2cccc(S(N)(=O)=O)c2)c(C)c1[N+](=O)[O-]	.	-10	0	1	.	-13
O=C(O)c1cn(Cc2ccccc2)c2ccc(Cl)cc2c1=O	19	-6	6	1	-2	22
C[n+]1ccc(/C=C/c2ccccc2O)c2ccccc21	70*	3	4	0	11	-9
Cc1ccccc1C(=O)N1CCN(c2ccc(NC(=O)c3ccc([N+](=O)[O-])o3)cc2)CC1	58*	91*	22	-1	-14	.
CN1CCN(c2nc(-c3cccnc3)nc3ccccc23)CC1	47	-4	2	1	12	.
CCOc1cc(CNc2cccc3ccccc23)cc(Br)c1OCC(=O)NC(C)(C)C	55*	25	9	1	2	.
Cc1sc(N)nc1-c1c(C)n(C)c2ccccc12	1	-7	0	-1	-7	.
Cc1ccc(S(=O)(=O)N(C)c2ccc(C(=O)NCC(c3ccco3)N3CCCC3)cc2)cc1 (stereo not given)	.	.	.	.	.	-30
CCN1CCN(C(=O)c2cc3cc(F)ccc3[nH]2)CC1	26	-5	-8	-1	0	.
CC(C)n1cc(NC(=O)c2cc(-c3ccccc3)on2)cn1	-51	48	19	-1	-2	50*
O=[N+]([O-])c1cccc(-c2cnc3ccccc3n2)c1	-2	1	-1	-5	-4	-10
